The results in this text go back to BindingDB's records for doi:10.1021/jm00031a021 (Tap Pharmaceuticals, 1994).

Where a SMILES comes first, the peptide text is derived from it. [ ]: non-standard residue; d: D form. The star is where a group is joined. Propanoyl(3-(4-F-phenyl)) = O=C(CCc1ccc(F)cc1)*; Desaminotyrosyl = O=C(CCc1ccc(O)cc1)*; d1Nal = N[C@H](Cc1cccc2ccccc12)C(=O)O; Lys(iPr) = CC(C)NCCCC[C@H](N)C(=O)O; NMeY = CN[C@@H](Cc1ccc(O)cc1)C(=O)O; Nicotinoyl = O=C(c1cccnc1)*

This test concerns the target T1, Gonadotropin-releasing hormone receptor (Rattus norvegicus, UniProt P30969).
T1 sequence (P30969 whole entry): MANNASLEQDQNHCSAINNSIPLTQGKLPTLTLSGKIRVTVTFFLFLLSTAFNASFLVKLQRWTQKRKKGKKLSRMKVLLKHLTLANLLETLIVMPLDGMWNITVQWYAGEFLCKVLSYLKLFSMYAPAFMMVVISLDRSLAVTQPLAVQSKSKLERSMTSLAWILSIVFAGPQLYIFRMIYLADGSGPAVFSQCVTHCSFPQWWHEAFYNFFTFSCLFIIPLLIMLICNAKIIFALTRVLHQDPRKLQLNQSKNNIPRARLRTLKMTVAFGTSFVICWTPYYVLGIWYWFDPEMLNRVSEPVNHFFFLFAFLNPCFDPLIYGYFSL
Nature of the test: Inhibition of the in vitro binding of [125I]-labeled leuprolide to the rat pituitary luteinizing hormone releasing hormone (LHRH) receptor. The essentials:
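Rat pituitary LHRH receptor binding with 125I-labeled leuprolide as radioligand. pKI is the negative log of the analogue concentration inhibiting 50% of tracer binding. Compounds tested as TFA salts.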
The molecule `CCNC(=O)[C@H]1CCCN1C(=O)[C@H](CCCN=C(N)N)NC(=O)[C@H](CC(C)C)NC(=O)[C@@H](Cc1c[nH]c2ccccc12)NC(=O)[C@H](Cc1ccc(O)cc1)NC(=O)[C@H](CO)NC(=O)C(Cc1cccc2ccccc12)NC(=O)CCc1ccc(F)cc1` (stereo partly specified) displayed a Ki of 0.017 nM. This counts as picomolar. In the case of `CCNC(=O)[C@H]1CCCN1C(=O)[C@H](CCCN=C(N)N)NC(=O)[C@H](CC(C)C)NC(=O)[C@@H](CCCCNC(=O)c1cccnc1)NC(=O)[C@H](Cc1ccc(O)cc1)N(C)C(=O)[C@H](CO)NC(=O)[C@H](Cc1c[nH]c2ccccc12)NC(=O)CCc1ccc(F)cc1F`, the affinity, expressed as Ki, was 0.02 nM. `CCNC(=O)[C@@H]1CCCN1C(=O)[C@H](CCCN=C(N)N)NC(=O)[C@H](CC(C)C)NC(=O)[C@@H](Cc1c[nH]c2ccccc12)NC(=O)[C@H](Cc1ccc(O)cc1)NC(=O)[C@H](CO)NC(=O)[C@H](Cc1c[nH]c2ccccc12)NC(=O)Cc1ccccc1`: the inhibition constant Ki amounted to 0.832 nM. This Ki is about 42-fold higher than that of the molecule before. To `CCNC(=O)[C@@H]1CCCN1C(=O)[C@H](CCCN=C(N)N)NC(=O)[C@H](CC(C)C)NC(=O)[C@@H](Cc1c[nH]c2ccccc12)NC(=O)[C@H](Cc1ccc(O)cc1)NC(=O)[C@H](CO)NC(=O)[C@H](Cc1c[nH]c2ccccc12)NC(=O)CCc1ccc(O)cc1` (Desaminotyrosyl-WSY[dW]LRP-NHEt) belongs 0.085 nM. For the molecule `CCNC(=O)[C@@H]1CCCN1C(=O)[C@H](CCCN=C(N)N)NC(=O)[C@H](CC(C)C)NC(=O)[C@@H](Cc1c[nH]c2ccccc12)NC(=O)[C@H](Cc1ccc(O)cc1)NC(=O)[C@H](CO)NC(=O)[C@H](Cc1ccc(O)cc1)NC(=O)CCc1ccc(F)cc1`, the Ki turned out to be 0.022 nM. As for `CCNC(=O)[C@H]1CCCN1C(=O)[C@H](CCCN=C(N)N)NC(=O)[C@H](CC(C)C)NC(=O)[C@@H](Cc1c[nH]c2ccccc12)NC(=O)[C@H](Cc1ccc(O)cc1)N(C)C(=O)[C@H](CO)NC(=O)[C@H](Cc1c[nH]c2ccccc12)NC(=O)CCc1ccc(Cl)cc1`, affinity was put at a Ki of 0.071 nM. Molecule `CCNC(=O)[C@H]1CCCN1C(=O)[C@H](CCCN=C(N)N)NC(=O)[C@H](CC(C)C)NC(=O)[C@@H](CCCCNC(=O)c1cccnc1)NC(=O)[C@H](Cc1ccc(O)cc1)NC(=O)[C@H](CO)NC(=O)[C@H](Cc1c[nH]c2ccccc12)NC(=O)CCc1ccc(F)cc1` had a Ki of 0.023 nM. This Ki is about 3.1-fold lower than that of the molecule before. `CCNC(=O)[C@@H]1CCCN1C(=O)[C@H](CCCN=C(N)N)NC(=O)[C@H](CC(C)C)NC(=O)[C@@H](Cc1c[nH]c2ccccc12)NC(=O)[C@H](Cc1ccc(O)cc1)NC(=O)[C@H](CO)NC(=O)[C@H](Cc1c[nH]c2ccccc12)NC(=O)CCc1cccc(F)c1` displayed a Ki of 1.35 nM.

The molecule `CC(C)C[C@H](NC(=O)[C@@H](CCCCNC(=O)c1cccnc1)NC(=O)[C@H](Cc1ccc(O)cc1)N(C)C(=O)[C@H](CO)NC(=O)[C@@H](Cc1cccc2ccccc12)NC(=O)CCc1ccc(F)cc1)C(=O)N[C@@H](CCCCNC(C)C)C(=O)N1CCC[C@H]1C(=O)N[C@H](C)C(N)=O` ({Propanoyl(3-(4-F-phenyl))}-[d1Nal]S[NMeY][dK](Nicotinoyl)L[Lys(iPr)]P[dA]-NH2) came in with a Ki of 0.02 nM.

`CCNC(=O)[C@H]1CCCN1C(=O)[C@H](CCCN=C(N)N)NC(=O)[C@H](CC(C)C)NC(=O)[C@@H](Cc1c[nH]c2ccccc12)NC(=O)[C@H](Cc1ccc(O)cc1)N(C)C(=O)[C@H](CO)NC(=O)[C@H](Cc1c[nH]c2ccccc12)NC(=O)CCc1ccc(F)cc1F` registered a Ki of 0.039 nM. For `CCNC(=O)[C@@H]1CCCN1C(=O)[C@H](CCCN=C(N)N)NC(=O)[C@H](CC(C)C)NC(=O)[C@@H](Cc1c[nH]c2ccccc12)NC(=O)[C@H](Cc1ccc(O)cc1)NC(=O)[C@H](CO)NC(=O)[C@@H](Cc1c[nH]c2ccccc12)NC(=O)c1cc2ccccc2[nH]1`, the Ki is 0.076 nM.
